One block for each compound: values may come before it.
Experiments:
[1] = target: Tyrosine-protein kinase Blk (Homo sapiens) (UniProt P51451); experiment: Inhibition of human recombinant BLK at 500 nM in presence of ATP by radiometric assay relative to control
Method in brief: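 Part of a radiometric in vitro activity panel of 327 recombinant human kinases. Each kinase was tested in duplicate at one inhibitor concentration. Activity remaining was expressed as a percentage of the vehicle control, and percent inhibition was taken as 100 minus that value.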

[2] = target: Cyclin-dependent kinase 12 (Homo sapiens) (UniProt Q9NYV4); experiment: Inhibition of human recombinant CRK7 at 500 nM in presence of ATP by radiometric assay relative to control
Sequence of Cyclin-dependent kinase 12 (Homo sapiens) (Q9NYV4 whole entry, looked up): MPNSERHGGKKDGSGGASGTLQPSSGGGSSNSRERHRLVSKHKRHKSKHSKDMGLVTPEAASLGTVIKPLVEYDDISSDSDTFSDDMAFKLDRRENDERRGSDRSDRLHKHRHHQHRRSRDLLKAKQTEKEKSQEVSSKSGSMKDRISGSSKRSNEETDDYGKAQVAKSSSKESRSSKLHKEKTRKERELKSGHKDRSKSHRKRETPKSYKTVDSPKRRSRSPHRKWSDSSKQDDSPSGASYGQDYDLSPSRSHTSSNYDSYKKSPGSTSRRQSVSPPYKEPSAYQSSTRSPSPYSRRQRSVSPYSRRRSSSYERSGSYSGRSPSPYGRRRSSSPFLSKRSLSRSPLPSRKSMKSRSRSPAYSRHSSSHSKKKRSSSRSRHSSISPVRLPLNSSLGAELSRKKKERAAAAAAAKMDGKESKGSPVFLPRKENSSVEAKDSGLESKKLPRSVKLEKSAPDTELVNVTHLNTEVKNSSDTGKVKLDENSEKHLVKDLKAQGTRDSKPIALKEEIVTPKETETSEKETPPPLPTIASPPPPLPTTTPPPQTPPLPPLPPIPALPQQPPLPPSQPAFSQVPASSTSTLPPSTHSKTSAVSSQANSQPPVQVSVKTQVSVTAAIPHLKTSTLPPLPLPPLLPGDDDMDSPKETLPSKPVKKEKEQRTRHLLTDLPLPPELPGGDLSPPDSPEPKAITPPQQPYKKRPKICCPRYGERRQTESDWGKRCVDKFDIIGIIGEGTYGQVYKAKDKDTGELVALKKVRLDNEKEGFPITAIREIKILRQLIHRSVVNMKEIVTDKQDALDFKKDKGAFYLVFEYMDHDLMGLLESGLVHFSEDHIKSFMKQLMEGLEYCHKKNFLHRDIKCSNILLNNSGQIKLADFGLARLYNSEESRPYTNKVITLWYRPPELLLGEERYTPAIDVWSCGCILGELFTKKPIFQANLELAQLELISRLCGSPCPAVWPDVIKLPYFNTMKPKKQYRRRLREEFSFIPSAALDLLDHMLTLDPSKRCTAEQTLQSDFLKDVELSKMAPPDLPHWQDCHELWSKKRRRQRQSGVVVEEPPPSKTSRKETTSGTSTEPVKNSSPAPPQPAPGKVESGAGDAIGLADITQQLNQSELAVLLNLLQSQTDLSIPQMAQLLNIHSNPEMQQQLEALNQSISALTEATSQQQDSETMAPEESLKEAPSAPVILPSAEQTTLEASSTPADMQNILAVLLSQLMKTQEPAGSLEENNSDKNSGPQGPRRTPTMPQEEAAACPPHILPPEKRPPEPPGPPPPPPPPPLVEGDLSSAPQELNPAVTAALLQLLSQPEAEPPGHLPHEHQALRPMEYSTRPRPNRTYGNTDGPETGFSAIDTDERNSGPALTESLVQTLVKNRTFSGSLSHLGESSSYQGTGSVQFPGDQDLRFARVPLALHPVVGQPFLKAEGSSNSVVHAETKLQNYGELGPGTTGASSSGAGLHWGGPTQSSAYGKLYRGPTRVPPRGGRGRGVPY

[3] = target: T1, Mitogen-activated protein kinase 13 (Homo sapiens) (UniProt O15264); experiment: Inhibition of human recombinant p38delta at 500 nM in presence of ATP by radiometric assay relative to control
T1 sequence (whole entry): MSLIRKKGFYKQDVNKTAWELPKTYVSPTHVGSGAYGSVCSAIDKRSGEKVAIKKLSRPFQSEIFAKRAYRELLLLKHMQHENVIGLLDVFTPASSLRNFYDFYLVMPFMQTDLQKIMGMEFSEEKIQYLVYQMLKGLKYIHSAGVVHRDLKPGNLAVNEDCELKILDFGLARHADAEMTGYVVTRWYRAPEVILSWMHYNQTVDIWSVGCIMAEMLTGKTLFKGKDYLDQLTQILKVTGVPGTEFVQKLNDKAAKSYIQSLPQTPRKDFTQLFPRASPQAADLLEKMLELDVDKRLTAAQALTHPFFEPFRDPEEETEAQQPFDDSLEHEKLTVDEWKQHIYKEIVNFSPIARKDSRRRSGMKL

[4] = target: T2, Mitogen-activated protein kinase kinase kinase 5 (Homo sapiens) (UniProt Q99683); experiment: Inhibition of human recombinant MAP3K5 at 15 nM in presence of ATP by radiometric assay relative to control
T2 sequence (whole entry): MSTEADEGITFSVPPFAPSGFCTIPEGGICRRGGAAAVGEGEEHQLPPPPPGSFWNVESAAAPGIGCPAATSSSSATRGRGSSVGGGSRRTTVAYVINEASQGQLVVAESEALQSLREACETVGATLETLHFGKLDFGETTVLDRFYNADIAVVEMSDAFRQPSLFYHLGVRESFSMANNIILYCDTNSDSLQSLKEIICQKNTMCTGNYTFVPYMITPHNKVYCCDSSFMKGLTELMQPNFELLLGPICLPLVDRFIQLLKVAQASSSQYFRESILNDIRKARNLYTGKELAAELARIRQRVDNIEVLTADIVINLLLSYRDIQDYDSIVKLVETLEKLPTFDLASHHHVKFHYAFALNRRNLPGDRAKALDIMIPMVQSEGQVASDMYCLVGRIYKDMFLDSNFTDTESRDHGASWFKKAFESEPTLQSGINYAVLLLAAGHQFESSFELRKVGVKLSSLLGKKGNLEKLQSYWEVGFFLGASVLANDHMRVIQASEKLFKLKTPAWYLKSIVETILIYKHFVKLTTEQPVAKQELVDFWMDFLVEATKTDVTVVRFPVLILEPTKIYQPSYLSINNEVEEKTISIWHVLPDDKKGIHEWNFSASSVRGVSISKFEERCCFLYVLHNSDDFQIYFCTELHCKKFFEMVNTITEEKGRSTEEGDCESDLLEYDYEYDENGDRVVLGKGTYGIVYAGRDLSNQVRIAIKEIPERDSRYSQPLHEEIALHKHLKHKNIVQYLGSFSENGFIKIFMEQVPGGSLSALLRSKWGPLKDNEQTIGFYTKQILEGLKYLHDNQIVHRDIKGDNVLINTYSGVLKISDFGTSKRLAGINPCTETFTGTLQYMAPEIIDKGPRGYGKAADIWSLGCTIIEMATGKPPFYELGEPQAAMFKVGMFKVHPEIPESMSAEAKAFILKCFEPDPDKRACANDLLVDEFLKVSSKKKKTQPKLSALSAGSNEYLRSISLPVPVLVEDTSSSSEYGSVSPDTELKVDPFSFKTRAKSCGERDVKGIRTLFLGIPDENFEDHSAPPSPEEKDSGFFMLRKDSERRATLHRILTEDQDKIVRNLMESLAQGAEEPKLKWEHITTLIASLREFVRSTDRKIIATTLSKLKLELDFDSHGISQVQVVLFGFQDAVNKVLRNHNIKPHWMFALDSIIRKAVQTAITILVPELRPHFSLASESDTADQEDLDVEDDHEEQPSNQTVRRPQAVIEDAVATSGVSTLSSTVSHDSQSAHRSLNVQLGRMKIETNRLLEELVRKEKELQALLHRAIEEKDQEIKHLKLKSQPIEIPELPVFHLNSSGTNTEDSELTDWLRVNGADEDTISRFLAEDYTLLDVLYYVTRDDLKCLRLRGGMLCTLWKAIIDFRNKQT

[5] = target: Tyrosine-protein kinase Lck (Homo sapiens) (UniProt P06239); experiment: Inhibition of human recombinant LCK at 15 nM related to control ULK1
Sequence of Tyrosine-protein kinase Lck (Homo sapiens) (P06239 2-509 limits assumed): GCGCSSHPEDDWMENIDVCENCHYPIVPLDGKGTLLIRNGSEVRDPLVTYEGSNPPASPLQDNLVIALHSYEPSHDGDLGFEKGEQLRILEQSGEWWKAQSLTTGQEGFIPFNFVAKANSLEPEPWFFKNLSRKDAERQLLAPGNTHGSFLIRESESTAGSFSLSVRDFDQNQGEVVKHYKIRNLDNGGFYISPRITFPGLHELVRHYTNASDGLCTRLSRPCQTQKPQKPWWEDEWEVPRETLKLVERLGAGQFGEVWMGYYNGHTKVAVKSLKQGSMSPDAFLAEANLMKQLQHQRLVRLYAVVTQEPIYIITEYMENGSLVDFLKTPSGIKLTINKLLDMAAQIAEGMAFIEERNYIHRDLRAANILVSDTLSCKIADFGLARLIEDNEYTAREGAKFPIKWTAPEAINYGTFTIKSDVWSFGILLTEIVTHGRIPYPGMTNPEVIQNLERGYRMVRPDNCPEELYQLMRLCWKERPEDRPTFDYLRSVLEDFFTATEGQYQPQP

[6] = target: T3, Serine/threonine-protein kinase Sgk2 (Homo sapiens) (UniProt Q9HBY8); experiment: Inhibition of human recombinant SGK2 at 40 nM in presence of ATP by radiometric assay relative to control
T3 sequence (whole entry): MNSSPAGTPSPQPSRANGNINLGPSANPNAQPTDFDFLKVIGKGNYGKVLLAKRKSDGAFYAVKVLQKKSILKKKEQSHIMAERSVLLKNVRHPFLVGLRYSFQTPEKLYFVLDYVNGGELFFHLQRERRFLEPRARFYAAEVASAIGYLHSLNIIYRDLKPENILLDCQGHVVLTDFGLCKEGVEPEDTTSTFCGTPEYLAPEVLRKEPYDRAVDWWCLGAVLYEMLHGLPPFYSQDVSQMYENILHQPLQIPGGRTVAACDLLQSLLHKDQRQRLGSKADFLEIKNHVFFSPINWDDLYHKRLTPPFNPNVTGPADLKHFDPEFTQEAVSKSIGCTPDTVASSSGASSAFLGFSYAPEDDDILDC

Sequence of Tyrosine-protein kinase Blk (Homo sapiens) (P51451 2-505 limits assumed): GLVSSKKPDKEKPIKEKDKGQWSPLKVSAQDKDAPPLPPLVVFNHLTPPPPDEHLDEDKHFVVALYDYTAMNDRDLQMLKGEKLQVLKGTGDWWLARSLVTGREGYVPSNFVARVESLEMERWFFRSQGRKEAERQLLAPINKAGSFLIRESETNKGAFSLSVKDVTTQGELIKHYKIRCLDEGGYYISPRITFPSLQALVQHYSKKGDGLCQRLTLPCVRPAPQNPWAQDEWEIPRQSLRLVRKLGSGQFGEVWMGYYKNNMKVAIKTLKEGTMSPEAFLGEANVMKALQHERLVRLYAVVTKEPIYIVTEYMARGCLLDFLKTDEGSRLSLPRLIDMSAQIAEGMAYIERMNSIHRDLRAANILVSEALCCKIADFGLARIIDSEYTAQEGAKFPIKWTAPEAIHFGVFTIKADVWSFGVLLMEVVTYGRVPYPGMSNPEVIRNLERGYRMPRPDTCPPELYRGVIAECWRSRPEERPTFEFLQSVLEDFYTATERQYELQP

inhibition [1]: 29%
inhibition [2]: 0%
inhibition [3]: 19%
Structure (SMILES): CNC(=O)c1ccccc1Oc1nc(Nc2cc(OC)c(OC)c(OC)c2)ncc1Br

inhibition [4]: 0%
fold change (FC) [5]: 0.13
Structure (SMILES): CC(C)[C@H](NC(=O)c1cc(-c2cnn3cc(-c4ccc(OCCN5CCCCC5)cc4)cnc23)cs1)C(F)(F)F

inhibition [6]: 12%
Structure (SMILES): O=C(N[C@@H](C1CC1)C(F)(F)F)c1cc(-c2cnn3cc(-c4ccc(F)cc4)cnc23)cs1

Source: ChEMBL document CHEMBL5653631, “A Potent and Selective ULK1 Inhibitor Suppresses Autophagy and Sensitizes Cancer Cells to Nutrient Stress” (iScience, 2018)
